The EternaBench riboswitch data

System: MS2 coat protein
Assay: apparent Kd, MS2 coat protein; higher = weaker binding; RNA-MaP array; FMN 200 µM where present
How it was run: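 Designs were transcribed by stalled E. coli RNA polymerase on Illumina sequencing-chip clusters. They were titrated with SNAP-549-labelled MS2 coat protein from 0.7 or 1.5 nM, doubling to 3 µM, in 100 mM Tris-HCl pH 7.5, 80 mM KCl, 4 mM MgCl2, BSA, DTT, yeast tRNA and Tween-20, without and then with constant ligand. The apparent Kd is the median of filtered per-cluster fits after normalisation of green signal to red-channel RNA signal and control-cluster median Fmax.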

[1] = designed as: OFF switch for flavin mononucleotide, no ligand
[2] = ligand present: flavin mononucleotide, designed as: OFF switch for flavin mononucleotide
[3] = designed as: ON switch for flavin mononucleotide, no ligand
[4] = ligand present: flavin mononucleotide, designed as: ON switch for flavin mononucleotide

| Sequence | apparent Kd [1] [nM] | apparent Kd [2] [nM] | apparent Kd [3] [nM] | apparent Kd [4] [nM] |
| --- | --- | --- | --- | --- |
| GUUCUGCCUCCUGCCGGAACAUGAGGAUCACCCAUGUUGCCUGAGGAUAUCCUAUGGCGUCCACAGGAGAAGGCAGGCAGCAUA | 18.6 | 19.6 |  |  |
| GUUCUUCCUGUAAGGAUAUCCAUGUAUCAAAGUAUGGAGAAGGUACAUGAGGAUCACCCAUGUCACCCGCGUUA | 22.8 | 49.6 |  |  |
| GUUCUUCCUGUAAGGAUAUCCAUGUGUCAGUUUAUGGAGAAGGUACAUGAGGAUCACCCAUGUCACCCGCGUUA | 18.4 | 51.2 |  |  |
| GUUGCUUAUGAGAAGGCGAUCAUGAAACAUGAUCGAGGAUAUCAUGUAAACAUGAGGAUCACCCAUGUAUGGGUAUUAUGCAGC |  |  | 320 | 69.3 |
| GUUGUGCGAGGAUAUACUUGGUGUGUCCUGUGCACGUAAUGACAUGAGGAUCACCCAUGUAGAAGGUGCCCAGG | 32.8 | 33.9 |  |  |
| GUUGUUACUGAGGAUAUUAUUUUAUUCGACUGAUAAGAAGGCAGUACAUGAGGAUCACCCAUGUGGGUAGCCAG | 27.9 | 170 |  |  |
| GUUUAGUGAGGAUAUGUGGCUUCGAUCGUGCGAGGGCGGCUACAGAAGGCACAUGAGGAUCACCCAUGUUCCUC | 155 | 428 |  |  |
| GUUUAUUAUUAGAAGGUGCCAGCGAGAGCUGCACAUGAGGAUCACCCAUGUUGUCGGUGACGACGCAAGGAUAUGGUGGUGGAU |  |  | 300 | 91.5 |
| GUUUCACAUGAGGAUCACCCAUGUGAGGAUAUGGAUUCGCUGGCCGUAGCCAGUGGAUCCAGAAGGCGCAUGAU | 35.7 | 44 |  |  |
| GUUUCUAUAAGUUAUAAUAAAUAGUCAGAAGGUGAUACUACGACAUGAGGAUCACCCAUGUUUUUCAAGGAUAUGAUGUUACUC |  |  | 373 | 50 |
| GUUUGACAUGAGGAUCACCCAUGUGAGGAUAUACGAGUAGCUGCUAGGUAGUUAGUAUGUAGAAGGUGCGUGUU | 75.6 | 71 |  |  |
| GUUUGACAUGAGGAUCACCCAUGUGAGGAUAUCGGCUGGUACGUGUUGGCUGGCAUCUCGAGAAGGCACAUAGG | 134 | 60.5 |  |  |
| GUUUGAUGAGGAUAUCGAGGUUAGUACAUGAGGAUCACCCAUGUUAUCCAGGUGUCGGUUCGAGAAGGUAUUGGAC | 18.4 | 38.1 |  |  |
| GUUUGGAGUGGAGGAUAUGCGGACGAACGAUAAGCAGAAGGCCACAUGAGGAUCACCCAUGUCGGCUGUGCCGGGUGGUUGACG | 41.6 | 50.8 |  |  |
| GUUUUCGCAUGAGGAUAUGCUCGCAUUUCAAGAGCAGAAGGUAUGUCUAUAGACAUGAGGAUCACCCAUGUAUCUAACUUUGAA |  |  | 352 | 65 |
| GUUUUGUAAGAGAAGGAGGACUUCAUGAGGAUCACCCAUGUGUUAGUACUUAGGAUAUUUGACAACAUGAGGAUCACCCAUGUC |  |  | 57.8 | 57.9 |
| GUUUUUCCUCAUGUACAUGAGGAACAUGAGGAUCACCCAUGUAGAAGGAAUUUUUUUAAGUUUAGUUAGGAUAUACAUAUAUUG | 106 | 71.5 |  |  |
| UAAAAGACUAGCAUGGUAACCUUCACAUGAGGAUCACCCAUGUAGGAUAUGAGCAGAAAAUCUGCUCAGAAGGACAUGCUAGUC | 3.31 | 3.67 |  |  |
| UAAAAGACUAGCUGGUAUCUCCACAUGAGGAUCACCCAUGUCUAGGAUAUGAGCAGCAAAGCUGCUUAGAAGGAGACGCUAGUC | 7.67 | 8.83 |  |  |
| UAAACAUGAGGAUCACCCAUGUUAUGAUCGGUUGAUGAAAGUGAGGAUAUACUUAAUUUUAUGGAGUAGAAGGCACUGGGUUCU |  |  | 23.1 | 28.6 |
| UAAAUAAAGUAAGGAUAUACAUGAGGAUUUCUCGUAGAAGGUACAAGACAUGAGGAUCACCCAUGUAUCGCUCCGUAGAGCGUA |  |  | 138 | 237 |
| UAAAUAAUGUAAGGAUAUACAUGAGGAAUUCUCGUAGAAGGUACAUGACAUGAGGAUCACCCAUGUAUCGCUCAGUAGAGCGUA |  |  | 152 | 311 |
| UAAAUUAUCAAGAAGGCUAACAUGAGGAUCACCCAUGUUGUACAUGGAUAUAGAGGAUAUUGCUAAUAAUUAUUUAUCAUAAUU | 15.3 | 14.8 |  |  |
| UAACGCGCAUGCAAGGAUAUGUGCAGAGCUACAUGAGGAUCACCCAUGUGGUUAUGCUAUUGAAAACAGAAGGUGCCCUCGCUCA |  |  | 25.8 | 24.3 |
| UAAGAGUGAGGAUAUUCGUAGUACACGGAGACGUGUAUUACGGAGAAGGCACAUGAGGAUCACCCAUGUUCCUU | 15.6 | 48.5 |  |  |
| UAAGCCGGGUCUGCAUGAGCUUACAUGAGGAUCACCCAUGUAAGAAGGGACGCUACGUUAAAGUGUCAGGAUAUUGCGAACGGG | 5.26 | 5.73 |  |  |
| UAAGCCGGGUCUGCAUGAGCUUACAUGAGGAUCACCCAUGUAAGAAGGGACGCUACGUUAUAGUGUCAGGAUAUUGCGAACGGG | 5.15 | 5.66 |  |  |
| UAAGCGCAGGAGAAGGGCACUGGACGCUCGCUACAUGAGGAUCACCCAUGUGCAGGAUAUCCGGCGCCGCCCGCAAACUCGGCG | 5.14 | 13.3 |  |  |

| Sequence | apparent Kd [1] [nM] | apparent Kd [2] [nM] | apparent Kd [3] [nM] | apparent Kd [4] [nM] |
| --- | --- | --- | --- | --- |
| UAAUAAAGCAGUGUAUUAAGAUCACAUGAGGAUCACCCAUGUAAGGAUAUGAGCAGAAAAUCUGCUCAGAAGGUACGAACACUG | 9.51 | 32.4 |  |  |
| UAAUAAUAAUAAUAAUCCUGCAUACAUGAGGAUCACCCAUGUAAGGAUAUCGUCAGGAAUACUGACGAGAAGGUACAUAGCAGG | 15.8 | 19.3 |  |  |
| UAAUAAUAAUAAUAGCAGUAUUACAUGAGGAUCACCCAUGUAUAGGAUAUCGUCAGGAAUACUGUCGAGAAGGAUACAAACUGC | 20.7 | 28.7 |  |  |
| UAAUAAUAGUGAGGAUAUAGUUAUUAUAAUAUACUAGAAGGUACACAUGAGGAUCACCCAUGUUUUAUAAUUUGUAAUUUAAAU | 23.2 | 20.5 |  |  |
| UAAUCUCAGAUAGGAUAUAUAGGAUGAUUUAAGACCGAACAUGAGGAUCACCCAUGUGAUUAUCUGUAGAAGGAUCAAUGACCC |  |  | 285 | 246 |
| UAAUUAAAUGUGAGGAUAUGCUGGUCCUUGGAUCAGCAGAAGGCACAUGAGGAUCACCCAUGUAAUUUAUUUAU | 75.2 | 285 |  |  |
| UACAACUUCGUAGGAUAUGUAUAUAAUUUCUACAUGAGGAUCACCCAUGUUAGCAUUUUUUAUUGACAGAAGGACGUAAUCUAA |  |  | 7.55 | 5.89 |
| UACACGGUAGGAUAUACGUAGAUGCAGGUUCGUGUGGUGCUACAUGAGGAUCACCCAUGUAGAAGGACCAACGU | 15.7 | 15.2 |  |  |
| UACAUGAGGAUCACCCAUGUUUUGUCGUGUAUGGUAUUUAUCUAGGAUAUCAAGUUGUUUAUUUAUGAGAAGGAGAAUAUUAAU | 34.3 | 38.1 |  |  |
| UACAUUGCUUAGAAGGGAUAUAUAUAAUUUUAGUCAGGAUAUAGAUACAGUACAACAUGAGGACAUGAGGAUCACCCAUGUAUU |  |  | 25.9 | 18.4 |
| UACCACCGCACGGACACGUCGAGUCAGGAUAUACAUGAGGAUCACCCAUGUGAAGGCCGGUUCAUGUAGAAGGGACAGGCGUUG | 49.8 | 100 |  |  |
| UACCGCCGCACGGACGCGUUGAGUCAGGAUAUACAUGAGGAUCACCCAUGUGAAGGCCGGCUCAUGUAGAAGGGACAAGCGUUG | 6.2 | 7.14 |  |  |
| UACCUGAGGCAAAGCUUUAGGUAUACAUGAGGAUCACCCAUGUAGGAUAUGGUAGGCUUUGCCUACCAGAAGGACAUGUUAAUU | 19.7 | 55.3 |  |  |
| UACGAAUACCCUCGUCGGCUGAAUCCAGAAGGACCACAUGAGGAUCACCCAUGUCGAAGAUAAAGGUAGGAUAUGGAGUGCCUA |  |  | 119 | 23.9 |
| UACGAGUCAGGAUAUUGGGCAAUAGCAUUACGGAACGAUCACAAGAAGGGACAUGAGGAUCACCCAUGUUAUAU | 23.8 | 21.7 |  |  |
| UACGGACAUGAGGAUCACCCAUGUGAGGAUAUCGGUACCGAUAGCAUAAUCUGCUCGGCGAGAAGGCACAGCGU | 29.8 | 42.8 |  |  |
| UACUUCCGAGGAUAUACAUGAGGAUCACCCAUGUGCUUCAGCAUUUUUUGAUGCAUGGGUAGAAGGCGGUAGUU | 315 | 270 |  |  |
| UAGAAGUCAGGAUAUCCUGCUCGUCACUUGCGUGAUGAGUAGGAGAAGGGACAUGAGGAUCACCCAUGUAAAGA | 53.8 | 53.4 |  |  |
| UAGACGUUGCAGAAGGUUAUUUUUAUAACGUGCCACUUGACAUGAGGAUCACCCAUGUAAUUGAUGAAGGAUAUGCAACGGUAG | 6.34 | 5.83 |  |  |
| UAGAUGGGAGGAUAUACAUAGAUACAGAUUCGUGUAGUGCUACAUGAGGAUCACCCAUGUAGAAGGCCCGUCUU | 16.2 | 71.9 |  |  |
| UAGCAUUGCCUUUGGUAGUGCUUUACAUGAGGAUCACCCAUGUAGGAUAUGGUAGGCUUUGCUUACCAGAAGGACAUGAUAAUU | 52.9 | 166 |  |  |
| UAGGUGUGAGGAUAUGGUAAAGAAAAGAUGAUGAAAGAACUCCAGAAGGCACAUGAGGAUCACCCAUGUAGAUG | 26.3 | 54.5 |  |  |
| UAGUAGAUCCGAGGAUAUACAAUCCGGAAACGGUACAUGAGGAUCACCCAUGUAGAAGGCGGAUCUACAGGUACUAAAGUACCG | 6.19 | 9.18 |  |  |
| UAGUAUAACGAAGGAUAUGGAUACAUGAGGAUCACCCAUGUAUUUUUUGUGAUUUUAAAAUUGAUCCAGAAGGUCGUAUAAUUA | 23.6 | 28.2 |  |  |
| UAGUAUAAGGGCAUUAAACAUGAGGAUCACCCAUGUACAAUAGAGGAUAUGCAUUUCAGUUUAGAGUAGAAGGUUAGAGAAUAU | 35.6 | 41.1 |  |  |
| UAGUAUAAGGGCAUUAAACAUGAGGAUCACCCAUGUACGUUAGAGGAUAUGCAUUUCAGUUGAGAGUAGAAGGUUAGAGAAGGG | 45.1 | 47.4 |  |  |
| UAUAUAAUUAAGAGCUGGUCCAAAACAUGAGGAUCACCCAUGUAGGAUAUCAGCACGAUAAGUGCUGAGAAGGACAUCCAGCUC | 18.5 | 16.4 |  |  |
